Assay results from ChEMBL document CHEMBL4000187, “Design and synthesis of emodin derivatives as novel inhibitors of ATP-citrate lyase” (Eur J Med Chem, 2017).
Activity calls are given as the source filed them. The calls are words filed in the database; no cut-off is given here.

How the values were obtained:
[1] = target: T1, ATP-citrate synthase (Homo sapiens, UniProt P53396); test: Inhibition of ATP citrate lyase (unknown origin) using sodium citrate as substrate after 60 mins by ADP-Glo luminescence assay
T1 sequence (P53396 whole entry): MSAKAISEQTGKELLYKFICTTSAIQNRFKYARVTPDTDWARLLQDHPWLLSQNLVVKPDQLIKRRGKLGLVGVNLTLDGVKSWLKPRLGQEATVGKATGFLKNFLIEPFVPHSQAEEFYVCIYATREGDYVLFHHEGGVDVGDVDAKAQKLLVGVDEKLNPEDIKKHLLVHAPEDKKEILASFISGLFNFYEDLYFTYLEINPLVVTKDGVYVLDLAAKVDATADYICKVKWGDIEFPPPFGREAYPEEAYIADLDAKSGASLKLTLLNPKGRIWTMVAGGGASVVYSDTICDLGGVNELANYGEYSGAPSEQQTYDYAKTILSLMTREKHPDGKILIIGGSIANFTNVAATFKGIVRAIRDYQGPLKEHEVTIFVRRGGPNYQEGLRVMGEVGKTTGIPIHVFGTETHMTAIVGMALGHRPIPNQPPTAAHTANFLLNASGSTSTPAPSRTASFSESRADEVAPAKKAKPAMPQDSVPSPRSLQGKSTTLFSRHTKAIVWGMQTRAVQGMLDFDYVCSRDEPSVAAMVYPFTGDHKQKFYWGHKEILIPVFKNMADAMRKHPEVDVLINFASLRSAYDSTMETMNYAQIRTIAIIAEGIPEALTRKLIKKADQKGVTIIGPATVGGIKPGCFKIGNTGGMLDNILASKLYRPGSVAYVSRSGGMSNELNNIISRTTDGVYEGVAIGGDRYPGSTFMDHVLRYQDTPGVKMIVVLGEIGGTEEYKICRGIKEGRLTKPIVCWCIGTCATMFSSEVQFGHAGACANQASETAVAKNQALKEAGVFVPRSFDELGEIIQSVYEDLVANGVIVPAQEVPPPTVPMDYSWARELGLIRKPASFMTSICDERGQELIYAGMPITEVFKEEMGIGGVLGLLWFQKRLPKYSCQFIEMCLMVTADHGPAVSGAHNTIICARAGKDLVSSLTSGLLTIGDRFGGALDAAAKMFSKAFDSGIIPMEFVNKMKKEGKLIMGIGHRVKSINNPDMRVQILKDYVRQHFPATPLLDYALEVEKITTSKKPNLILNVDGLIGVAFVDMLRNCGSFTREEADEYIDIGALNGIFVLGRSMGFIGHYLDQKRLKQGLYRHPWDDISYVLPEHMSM
Procedure, shortened: (§1)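 ADP-Glo reagent then added for 45 min at room temperature, and ADP formed was read by luminescence. Dose-response run in duplicate over 0.03–30 µM in 3.3-fold serial dilutions.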

[2] = target: T2, ATP-citrate synthase (Homo sapiens) (UniProt P53396); test: Inhibition of ATP citrate lyase (unknown origin) at 10 uM using sodium citrate as substrate after 60 mins by ADP-Glo luminescence assay relative to control; procedure, shortened: as §1
T2 sequence (whole entry): T1 sequence (P53396 whole entry)

[3] = system: A549; test: Antiproliferative activity against human A549 cells at 10 uM after 24 hrs by WST1 assay relative to control; type: functional; conditions: A549, 24 h
Procedure, shortened: (§2)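 A549 cells seeded at 5 × 10⁴/well in Ham's F-12 with 10% FBS, with or without compound, cultured 24 h at 37 °C in 5% CO₂. Single-concentration screen at 5 µM; dose-escalation at 1, 5, 10 µM. WST-1 reagent added, 1 h incubation, absorbance at 450 nm. ACL shRNA/siRNA knockdown served as positive control.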

[4] = system: A549; test: Antiproliferative activity against human A549 cells after 24 hrs by WST1 assay; type: functional, cell-based; procedure, shortened: as §2
[5] = system: A549; test: Inhibition of cancer stemness in human A549 cells under 3D culture condition assessed as reduction in spheroid size by Hoechst 33342/Sytox green staining-based confocal microscopic method; type: functional, cell-based
Procedure, shortened: (§3)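 Cells seeded at 2000 per well onto 1.5% agarose-coated wells and grown 2 days at 37 °C, 5% CO₂ to form spheroids before treatment. Staining used Hoechst 33342 for all nuclei plus Sytox Green for dead cells, each at 1:10,000 final. Confocal imaging measured spheroid inner area and Sytox Green integrated density (IntDen), with IntDen/Area as the index.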

[6] = system: HMLE; test: Inhibition of cancer stemness in snail expressing HMLE cells under 3D culture condition assessed as reduction in spheroid size by Hoechst 33342/Sytox green staining-based confocal microscopic method; type: functional, cell-based; conditions: Homo sapiens; procedure, shortened: as §3
[7] = system: A549; test: Inhibition of cancer stemness in human A549 cells under 3D culture condition assessed as induction of apoptosis in spheroid by Hoechst 33342/Sytox green staining-based confocal microscopic method; type: functional, cell-based; procedure, shortened: as §3
[8] = system: HMLE; test: Inhibition of cancer stemness in snail expressing HMLE cells under 3D culture condition assessed as induction of apoptosis in spheroid by Hoechst 33342/Sytox green staining-based confocal microscopic method; type: functional, cell-based; conditions: Homo sapiens; procedure, shortened: as §3
[9] = target: T2, ATP-citrate synthase (Homo sapiens); test: Inhibition of ATP citrate lyase (unknown origin) at 3.3 uM using sodium citrate as substrate after 60 mins by ADP-Glo luminescence assay relative to control; procedure, shortened: as §1
[10] = system: A549; test: Antiproliferative activity against human A549 cells at 5 uM after 24 hrs by WST1 assay relative to control; type: functional; conditions: A549, 24 h; procedure, shortened: as §2
[11] = system: HMLE; test: Inhibition of cancer stemness in snail expressing HMLE cells under 3D culture condition assessed as reduction in spheroid size at 25 uM by Hoechst 33342/Sytox green staining-based confocal microscopic method; type: functional, cell-based; conditions: Homo sapiens; procedure, shortened: as §3
[12] = system: HMLE; test: Inhibition of cancer stemness in snail expressing HMLE cells under 3D culture condition assessed as induction of apoptosis in spheroid at 25 uM by Hoechst 33342/Sytox green staining-based confocal microscopic method; type: functional, cell-based; conditions: Homo sapiens; procedure, shortened: as §3
[13] = system: A549; test: Inhibition of cancer stemness in human A549 cells under 3D culture condition assessed as reduction in spheroid size at 25 uM by Hoechst 33342/Sytox green staining-based confocal microscopic method; type: functional, cell-based; procedure, shortened: as §3
[14] = system: A549; test: Inhibition of cancer stemness in human A549 cells under 3D culture condition assessed as induction of apoptosis in spheroid at 25 uM by Hoechst 33342/Sytox green staining-based confocal microscopic method; type: functional, cell-based; procedure, shortened: as §3

Cc1cc(O)c2c(c1)C(=O)c1cc3c(c(O)c1C2=O)CN(c1ccccc1)CO3
IC50 [1]: 25.8 µM

Cc1cc(O)c2c(c1)Cc1cc(O)cc(O)c1C2=O
inhibition [2]: 0%

Cc1cc(O)c2c(c1)C(=O)c1cc(O)cc(O)c1C2=O
inhibition [2]: 0%

Cc1cc(O)c2c(c1)C(=O)c1cc(O)c(I)c(O)c1C2=O
IC50 [1]: 7.5 µM

Cc1cc(O)c2c(c1)C(=O)c1c(Br)c(O)c(Br)c(O)c1C2=O
inhibition at 10 µM [3]: 100%
IC50 [1]: 2.9 µM
inhibition [4]: Dose-dependent effect
inhibition [5]: Dose-dependent effect
inhibition [6]: Dose-dependent effect
inhibition [7]: Dose-dependent effect
inhibition [8]: Dose-dependent effect
inhibition [9]: > 99%
inhibition [2]: > 99%
inhibition at 5 µM [10]: 40 to 80%

Cc1cc(O)c2c(c1)C(=O)c1cc(O)c(CN3CCCCC3)c(O)c1C2=O
inhibition [2]: 6%

Cc1cc(O)c2c(c1)C(=O)c1cc(O)c(CN(C)c3ccccc3)c(O)c1C2=O
inhibition [2]: 6%

COc1ccc(-c2ccccc2)cc1NS(=O)(=O)c1cc(Cl)cc(Cl)c1O
inhibition [11]: Active
inhibition [12]: Active
inhibition [13]: Active
inhibition [14]: Active

Cc1cc(O)c2c(c1)Cc1c(Cl)c(O)cc(O)c1C2=O
IC50 [1]: 3.8 µM
inhibition at 5 µM [10]: 40 to 80%

COc1cc(OC)cc(-c2c(O)cc3c(c2O)C(=O)c2c(O)cc(C)cc2C3=O)c1
inhibition [2]: 0%

Cc1cc(O)c2c(c1)C(=O)c1cc(O)c(-c3cccnc3)c(O)c1C2=O
IC50 [1]: 21.1 µM

COc1cccc(-c2c(O)cc3c(c2O)C(=O)c2c(O)cc(C)cc2C3=O)c1
IC50 [1]: 21.2 µM

Cc1cc(O)c2c(c1)C(=O)c1cc(O)c(CN3CCOCC3)c(O)c1C2=O
inhibition [2]: 10%

Cc1cc(O)c2c(c1)C(=O)c1cc(O)c(Cl)c(O)c1C2=O
IC50 [1]: 12.6 µM
inhibition at 5 µM [10]: 40 to 80%

COc1cc2c(c(OC)c1Cl)C(=O)c1c(OC)cc(C)cc1C2=O
inhibition [2]: 0%

Cc1ccc(-c2c(O)cc3c(c2O)C(=O)c2c(O)cc(C)cc2C3=O)cc1
inhibition [2]: 0%

COc1ccc(-c2c(O)cc3c(c2O)C(=O)c2c(O)cc(C)cc2C3=O)cc1
IC50 [1]: 18.8 µM

Cc1cc(O)c2c(c1)C(=O)c1c(Cl)c(O)cc(O)c1C2=O
IC50 [1]: 9.6 µM
inhibition at 5 µM [10]: 40 to 80%

Cc1cc(O)c2c(c1)C(=O)c1cc(O)c(-c3ccccc3)c(O)c1C2=O
inhibition [2]: 8%

Cc1cc(O)c2c(c1)C(=O)c1c(c(O)c(-c3cccnc3)c(O)c1-c1cccnc1)C2=O
IC50 [1]: 23.5 µM

Cc1cccc(-c2c(O)cc3c(c2O)C(=O)c2c(O)cc(C)cc2C3=O)c1
IC50 [1]: 30 µM

Cc1cc(O)c2c(c1)C(=O)c1cc(O)c(-c3ccncc3)c(O)c1C2=O
inhibition [2]: 0%

Cc1cc(O)c2c(c1)C(=O)c1cc3c(c(O)c1C2=O)CN(c1ccc2ocnc2c1)CO3
IC50 [1]: 29.7 µM

Cc1cc(O)c2c(c1)C(=O)c1cc(O)c(-c3cnn(C)c3)c(O)c1C2=O
IC50 [1]: 13.3 µM
inhibition [4]: Dose-dependent effect
inhibition at 5 µM [10]: 40 to 80%
